Screens deposited in PubChem BioAssay by Broad Institute.
LGR2 antag – inhibitors of bursicon-induced Drosophila LGR2 receptor cAMP signaling. 380,000 tested, 0.35% active. AID 720647. HEK293 LGR2, CRE-luciferase, bursicon-stimulated, 4 h. inhibition, % at 9.99 µM;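 active means drop in luminescence signal, shown as inhibition above about 50% in the replicate tests, limit read from the data, passing the limit was not always enough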;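 further: agonist challenge used bursicon conditioned medium at about half maximal strength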
E-sel inducer – induces E-selectin expression in human endothelial cells. P16581. HUVEC E-selectin immunofluorescence imaging; normalized: neutral wells 0, TNF-alpha wells 100. activation, % at 7.58 µM. 260,000 tested, 0.37% active. AID 686992;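 active means mean E-selectin-positive cell signal at least 10% of the positive control, reached in at least 60% of replicates, without over 20% cell loss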
Target sequence (P16581 whole entry, looked up): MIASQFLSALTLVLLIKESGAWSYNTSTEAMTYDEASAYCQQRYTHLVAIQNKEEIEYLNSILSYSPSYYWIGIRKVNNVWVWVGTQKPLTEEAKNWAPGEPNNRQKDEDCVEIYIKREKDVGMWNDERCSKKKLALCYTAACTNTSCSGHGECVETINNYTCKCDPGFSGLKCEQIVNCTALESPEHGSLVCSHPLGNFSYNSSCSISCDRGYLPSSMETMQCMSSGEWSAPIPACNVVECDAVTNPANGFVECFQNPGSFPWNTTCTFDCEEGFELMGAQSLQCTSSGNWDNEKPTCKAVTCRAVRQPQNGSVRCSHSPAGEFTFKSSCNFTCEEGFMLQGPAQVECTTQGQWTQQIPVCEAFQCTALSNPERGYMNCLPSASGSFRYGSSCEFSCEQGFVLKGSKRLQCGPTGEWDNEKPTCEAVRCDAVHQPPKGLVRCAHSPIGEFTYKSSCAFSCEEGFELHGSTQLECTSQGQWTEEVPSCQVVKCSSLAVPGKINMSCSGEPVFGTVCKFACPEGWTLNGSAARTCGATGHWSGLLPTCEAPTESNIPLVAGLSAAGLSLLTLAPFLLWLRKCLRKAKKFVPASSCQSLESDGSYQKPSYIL
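material = human umbilical vein endothelial cells (HUVEC), E-selectin induction | quantity = 3,000 cells/well | medium = EGM-2 growth medium on 0.1% gelatin-coated wells | technique = immunofluorescence imaging | read-out basis = % PE-positive cells | control set = TNF-alpha positive control, DMSO neutral control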
rRNA inh HTS – inhibits bacterial ribosomal RNA function over humanized ribosomes | AID 720706 | E. coli WT GFP vs humanized-ribosome RFP mutants, fluorescence, 24 h; active compounds read low; DMSO median 0, no signal -100 | GFP signal change (wild-type ribosome), % (test concentration not listed) | 350,000 tested, 1.6% active;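 active means significant combined selectivity score with lowered wild-type GFP, culture density cut under 30%, mutant RFP and density less affected; inactive means any of these conditions unmet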
EWS-Fli inh – blocks EWS/Fli oncoprotein-driven transcription; AID 651661; inhibition, % at 12.6 µM; 350,000 tested, 0.67% active; A673 NR0B1-luciferase reporter, viability-normalised;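 active means mean inhibition of at least 50% after viability correction, with every replicate also passing that limit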;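 further: firefly luciferase signal divided by Alamar Blue viability fluorescence both relative to DMSO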
* = called active by the depositor; ? = inconclusive; nt = no result shown. A selection: hits, their analogues and other compounds. The true share with any hit is near 2.4%.

SMILES | LGR2 antag | E-sel inducer | rRNA inh HTS | EWS-Fli inh
C[C@H](CO)N1C[C@H](C)[C@@H](CN(C)CC2CC2)Oc2cc(C#C[C@@H](C)O)ccc2S1(=O)=O | 11 | 0 | -1 | -8
Cc1noc(C)c1S(=O)(=O)Nc1ccc2c(c1)CC(=O)N([C@H](C)CO)C[C@@H](C)[C@H](CN(C)C(=O)Nc1ccc(F)cc1)O2 | 19 | 13 | 8 | 2
O=C(C[C@H]1CC[C@H]2[C@@H](COC[C@@H](O)CN2Cc2cccc(-c3ccncc3)c2)O1)N1CCN(c2ccccc2)CC1 | -3 | 0 | -2 | 22
CCn1c(/C=N/Nc2ccc(C(=O)O)cc2)nc2ccccc21 | nt | 2 | nt | 2
CC1CCc2c(sc(NC(=O)CSc3ncn[nH]3)c2C#N)C1 (stereo not given) | 9 | nt | -19* | 64*
COCCNC(=O)C[C@H]1C[C@H]2c3cc(NC(=O)C4CCOCC4)ccc3O[C@H]2[C@H](CO)O1 | 6 | 0 | 3 | -2
C=CC(=O)N1C/C(=C/c2ccccc2)C(=O)/C(=C\c2ccccc2)C1 | 100* | 0 | -44* | 72*
O=C(O)c1ccc(N/N=C/c2ccc(C(F)(F)F)cc2)cc1 | 93* | 2 | -13 | ?
C#CCN(C[C@@H]1[C@@H](OC(=O)NCCCCCC)[C@@H](OC(=O)NCCCCCC)Cn2c(=O)ccc(=O)n21)S(=O)(=O)c1ccc(C)cc1 | ? | 2 | -1 | 67*
Cc1ccc(-c2noc(CN(C(=O)c3ccc4c(c3)OCO4)C(C)C)n2)cc1 | 23 | nt | 3 | nt
Cc1cc(C(=O)N/N=C/c2ccc(-c3ccc([N+](=O)[O-])cc3C)o2)n[nH]1 | -4 | nt | -41* | -1
C[C@H]1CN([C@@H](C)CO)C(=O)c2cccc(NS(C)(=O)=O)c2O[C@@H]1CN(C)Cc1ccc(C(=O)O)cc1 | 3 | nt | 1 | -4
COc1ccccc1CN1C[C@@H](C)[C@H](OC)CN(C)C(=O)c2ccc(NC(C)=O)cc2OC[C@H]1C | 5 | 0 | 2 | 0
COc1ccc2cc(C[C@@H]3CC[C@@H](CO)O3)ccc2c1 | -66 | 0 | -23* | -85
O=C(NNC(=O)c1ccccc1O)c1ccc(-c2ccc([N+](=O)[O-])cc2)o1 | -8 | nt | -25* | -25
C[C@@H]1CN([C@@H](C)CO)C(=O)c2cccc(NC(=O)CCCCCC(=O)Nc3ccccc3N)c2O[C@H]1CN(C)S(=O)(=O)c1cn(C)cn1 | -2 | 105* | -1 | 39
O=C(C[C@H]1CC[C@@H]2[C@H](COC[C@H](O)CN2Cc2ccc(C(F)(F)F)cc2)O1)NCCc1ccccc1 | 4 | 0 | -22 | nt
COc1cc(/C=C2\SC(=O)NC2=O)ccc1Oc1ccc([N+](=O)[O-])cc1[N+](=O)[O-] | 10 | nt | 7 | 16
Nc1n[nH]c(C2CC2)c1N=Nc1ccc(Cl)cc1 | -12 | 0 | -9 | -4
O=C1c2cccc3cccc(c23)C(=O)N1c1ccccc1Cl | -11 | 0 | -32* | 10
CCc1ccc(S(=O)(=O)/N=C2\C=C(Nc3ccc(C(=O)O)cc3)C(=O)c3ccccc32)cc1 | 103* | 0 | 7 | 19
Cc1ccc(/C=C2/CNC/C(=C/c3ccc(C)cc3)C2=O)cc1 | 55* | 1 | -14 | 53*
O=C(c1cc(-c2ccc(O)cc2)on1)N1CCCCCC1 | -64 | nt | nt | -109
C[C@@H]1CN([C@H](C)CO)C(=O)c2cc(NC(=O)c3ccncc3)ccc2O[C@@H](C)CCCCO[C@H]1CN(C)C(=O)c1ccncc1 | -3 | 0 | 3 | nt
CC(=O)Nc1ccc(S(=O)(=O)Nc2cc(Cl)ccc2N2CCOCC2)cc1 | -18 | nt | -8 | 4
SMILES | LGR2 antag | E-sel inducer | rRNA inh HTS | EWS-Fli inh
C[C@H]1CN([C@@H](C)CO)C(=O)Cc2cc(NS(=O)(=O)c3ccccc3)ccc2O[C@H]1CN(C)Cc1ccc(C(F)(F)F)cc1 | 8 | 42* | 2 | nt
O=C(NCc1ccccn1)c1cccc(S(=O)(=O)Nc2ccccc2Cl)c1 | -2 | nt | -11 | -10
Cc1cc(C)c(C(=O)/C=C/C=C/c2ccccc2)c(=O)[nH]1 | 0 | nt | nt | nt
COCCCn1c(=O)/c(=C\c2ccccc2OC(F)F)s/c1=C(/C#N)C(N)=O | 7 | 38* | 49 | -5
C[C@@H]1CN([C@H](C)CO)C(=O)c2cc(C3=CCCC3)cnc2O[C@@H]1CN(C)C(=O)C1CCOCC1 | -5 | 0 | 4 | 0
CC(=O)Nc1sc2c(c1-c1nc3ccccc3s1)CN(C(C)C)CC2 | 102* | 1 | -53 | 54*
O=C(NCc1cccnc1)/C(=C\c1ccc(-c2ccc(Cl)c(Cl)c2)o1)S(=O)(=O)c1ccccc1 | 103* | 1 | -21 | 40
COCC(=O)Nc1ccc2c(c1)[C@@H]1C[C@H](CC(=O)NCc3cccc(F)c3)O[C@H](CO)[C@@H]1O2 | 8 | 0 | 0 | -2
CCC(=O)c1ccc(OCC(=O)Nc2nc(-c3cccnc3)cs2)cc1 | -6 | nt | -1 | 9
CN(C)S(=O)(=O)c1cccc(C(=O)Nc2ccc3c(c2)CCC3)c1 | -53 | nt | -19* | -43
CCOc1ccc(NC(=O)COn2nnc3ccc(S(=O)(=O)N4CCOCC4)cc32)cc1 | nt | nt | -29* | 16
Cc1cc(C)c(Cc2c(C)nc3c(C(=O)NCc4ccco4)cnn3c2C)c(C)c1 | 56* | nt | -9 | 34
Cc1ccc(SC2=C[C@@]3(O)CC[C@@H](O)[C@@](Sc4ccc(C)cc4)(C2=O)[C@H]3O)cc1 | 7 | 0 | -25* | -5
O=C(Nc1cccc2ncccc12)c1ccc(Cl)cc1 | -1 | nt | -1 | -14
Cc1c(C(=O)Cc2ccccc2)n(C)c2ccccc12 | -20 | 0 | -26* | -26
O=C(C=Cc1ccccc1)c1c[nH]c2ccccc2c1=O | 31 | -1 | 17 | -24
COc1ccc(NC(=O)N[C@H]2CC[C@H](CCn3cc(C4(O)CCCC4)nn3)O[C@H]2CO)cc1 | 1 | 0 | -2 | 6
O=C(O)c1ccc(COc2ccccc2Cl)cc1 | -2 | nt | nt | nt
CCS(=O)(=O)Nc1ccc2c(c1)C(=O)N(C)C[C@H](OC)[C@@H](C)CN(C(=O)C1CCC1)[C@H](C)CO2 | 5 | 0 | 2 | -6
CNC[C@H]1Oc2ccc(N)cc2CC(=O)N(C)C[C@@H]1C | nt | nt | 0 | nt
CCOc1ccc(C(=O)Nc2cccc(C(=O)O)c2C)cc1Cl | 70* | 6 | -2 | 23
O=C(NC(O)C(=O)c1ccccc1)c1ccc(F)cc1 (stereo not given) | 6 | 41* | 5 | 5
COCC(=O)Nc1ccc2c(c1)[C@@H]1C[C@@H](CC(=O)NC3CCCCC3)O[C@@H](CO)[C@@H]1O2 | -3 | 2 | 0 | -4
COc1cc(OC)cc(-c2nnc(SCc3c(F)cccc3Cl)o2)c1 | -29 | nt | -28* | -41
